Laboratory results as given in ChEMBL document CHEMBL1152449, “6-methyl-2,4-disubstituted pyridazin-3(2H)-ones: a novel class of small-molecule agonists for formyl peptide receptors” (J Med Chem, 2009).

Columns and labels:
fMet-Leu-Phe receptor [1] = target: T1, fMet-Leu-Phe receptor (Homo sapiens, UniProt P21462); experiment: Agonist activity at FPR1 expressed in human HL60 cells assessed as induction of intracellular calcium flux by FLIPR3 calcium assay; format: functional, cell-based, HL-60
T1 sequence (P21462 whole entry): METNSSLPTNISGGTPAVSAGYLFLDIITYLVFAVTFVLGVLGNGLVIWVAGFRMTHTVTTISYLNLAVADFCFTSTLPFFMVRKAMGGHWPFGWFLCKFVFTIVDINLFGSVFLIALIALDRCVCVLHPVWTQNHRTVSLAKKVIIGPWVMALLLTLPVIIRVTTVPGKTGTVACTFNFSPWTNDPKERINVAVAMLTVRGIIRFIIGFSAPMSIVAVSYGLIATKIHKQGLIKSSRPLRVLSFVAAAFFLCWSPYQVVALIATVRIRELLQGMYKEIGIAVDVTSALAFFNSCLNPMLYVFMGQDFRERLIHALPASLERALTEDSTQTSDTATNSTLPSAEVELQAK
In short: (§1)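 HL-60 cells stably transfected with the receptor, grown in RPMI with 10% heat-inactivated FCS, 10 mM HEPES, antibiotics and G418 (1 mg/mL). They were then washed, resuspended in HBSS+ (2 × 10^5 cells/well) and read on a FlexStation II.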

[2] = target: T2, N-formyl peptide receptor 2 (Homo sapiens, UniProt P25090); experiment: Agonist activity at FPRL1 expressed in human HL60 cells assessed as induction of intracellular calcium flux by FLIPR3 calcium assay; format: functional, cell-based; details: hl-60; in short: as §1
T2 sequence (P25090 whole entry): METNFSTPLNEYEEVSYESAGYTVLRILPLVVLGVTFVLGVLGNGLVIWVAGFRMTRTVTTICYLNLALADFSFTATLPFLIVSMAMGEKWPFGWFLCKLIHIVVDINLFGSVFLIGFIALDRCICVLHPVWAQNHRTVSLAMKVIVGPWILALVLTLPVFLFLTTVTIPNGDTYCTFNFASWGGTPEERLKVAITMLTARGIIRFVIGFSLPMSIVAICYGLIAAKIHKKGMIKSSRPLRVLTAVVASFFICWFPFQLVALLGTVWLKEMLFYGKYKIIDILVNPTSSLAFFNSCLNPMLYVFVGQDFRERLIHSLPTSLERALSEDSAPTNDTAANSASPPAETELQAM

[3] = target: T3, N-formyl peptide receptor 3 (Homo sapiens, UniProt P25089); experiment: Agonist activity at FPRL2 expressed in human HL60 cells assessed as induction of intracellular calcium flux by FLIPR3 calcium assay; format: functional, cell-based; details: hl-60; in short: as §1
T3 sequence (P25089 whole entry): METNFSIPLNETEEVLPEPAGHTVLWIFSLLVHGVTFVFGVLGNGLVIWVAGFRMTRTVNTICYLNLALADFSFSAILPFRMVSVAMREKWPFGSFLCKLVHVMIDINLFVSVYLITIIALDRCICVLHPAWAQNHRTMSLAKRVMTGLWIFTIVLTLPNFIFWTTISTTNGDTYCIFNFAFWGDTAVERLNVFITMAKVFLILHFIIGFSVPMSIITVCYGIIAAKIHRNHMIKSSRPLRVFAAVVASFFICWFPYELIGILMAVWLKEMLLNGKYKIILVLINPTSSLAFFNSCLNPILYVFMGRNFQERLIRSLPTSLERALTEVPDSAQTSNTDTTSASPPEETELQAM

fMet-Leu-Phe receptor [4] = target: T1, fMet-Leu-Phe receptor; experiment: Agonist activity at FPR1 in human neutrophiles assessed as induction of intracellular calcium flux by FLIPR3 calcium assay; format: functional, cell-based
[5] = target: T4, fMet-Leu-Phe receptor (Homo sapiens) (UniProt P21462); experiment: Agonist activity at FPR1 expressed in human HL60 cells assessed as induction of intracellular calcium flux by FLIPR3 calcium assay relative to N-formyl-methionyl-leucyl-phenylalanine; format: functional, cell-based; details: HL-60
T4 sequence (whole entry): T1 sequence (P21462 whole entry)

EC50 (fMet-Leu-Phe receptor [1]; hl-60)	Structure (SMILES)	EC50 (fMet-Leu-Phe receptor [1]; read-out: EC50) [nM]	EC50 [2]	EC50 [3]	EC50 (fMet-Leu-Phe receptor [4]) [nM]	Activity [5] [%]
–	COc1cccc(Cc2cc(C)nn(CC(=O)Nc3ccc4c(c3)OCO4)c2=O)c1	2300	Not Active	Not Active	3600	50
Not Active	COc1cccc(Cc2cc(C)nn(CC(=O)c3ccc(Br)cc3)c2=O)c1	–	Not Active	Not Active	–	–
